Converted amounts (≈) assume the structure as drawn.
Columns and labels:
HCV life cycle = format: cell-based, Hepatitis C virus; conditions: designated from HCVsc, HCVpp and HCV replicon inhibition (>50% = significant)
HCVsc = assay: HCV single-cycle infection assay; format: cell-based, Hepatitis C virus; conditions: significant = more than 50% decrease
Method in brief: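 Single-round defective HCV particles were made by replicon trans-packaging. These particles infect and replicate but cannot assemble new virions. Luciferase signal was read 48 h after compound treatment, with cyclosporin A as positive control.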

HCVpp-1a = format: cell-based, Hepatitis C virus
[1] = system: HCV-Cre in Huh7.5.1LoxPGluc cells; assay: HCV-Cre/LoxPGluc cell-based HCV infection qHTS assay; parameters: species or system Hepatitis C virus; conditions: primary screen, luciferase 48 h
Method in brief: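 Huh7.5.1LoxPGluc cells carry a Cre-activated Gaussia luciferase and are kept in DMEM with 10% FBS at 37 °C and 5% CO2. Cells (750/well) were plated overnight, then given test compound and HCV-Cre at ~0.05 m.o.i. Five plates were run: DMSO plus 0.34, 1.7, 8.5 and 42 μM. Luciferase was read at 48 h. Responses were normalized to 10 μM cyclosporin A (100%) and DMSO (0%), and EC50 was fitted by nonlinear regression.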

[2] = Rat liver microsomal stability; format: in vitro ADME; conditions: for Microsomal t1/2: rat liver microsomes, 37°C, NADPH
Permeability = format: physicochemical
Aqueous solubility = format: physicochemical
[3] = system: HCV-WT (wild-type HCVcc) in Huh7.5.1 cells; assay: 2-part HCV-WT infection assay with HCV core immunofluorescence staining; format: cell-based, Hepatitis C virus; conditions: for higher potency at part-2 compared to part-1: HCV-WT 2-part infection assay
Method in brief: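 Huh7.5.1 cells (3,000/well) were infected with wild-type J6/JFH1 HCVcc at 0.05 moi, with test compound added at infection in 1:3 serial dilutions from 30 μM (part 1). After 48 h, the media were moved onto fresh Huh7.5.1 cells (part 2) and infected for 48 h. Cells were stained with anti-core 6G7 mAb, an Alexa Fluor 488 secondary and Hoechst, then imaged. Core-positive cell percentages were normalized to DMSO and plotted as concentration-response curves.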

DNA polymerase ETA = conditions: ref AID 588591; cited from earlier work
[4] = system: assembly of the perinucleolar compartement; conditions: ref AID 2427; cited from earlier work
[5] = system: human tyrosyl-DNA phosphodiesterase 1; conditions: cited from earlier work; for inhibitory activity of human tyrosyl-DNA phosphodiesterase 1: ref AID 686978
[6] = system: respiratory syncytial virus (RSV); conditions: ref AID: 2410; cited from earlier work
HIV = conditions: ref AID:651610; cited from earlier work
[7] = system: ELG1-dependent DNA repair; conditions: PubChem / in-house qHTS cross-activity, AID not given; cited from earlier work
miRNAs = conditions: D4 and its derivatives; ref AID: 2289; cited from earlier work
[8] = system: posterior segregation family member (pos-1) binding to mex-3-RNA; conditions: ref PubChem AID: 1964; cited from earlier work
[9] = system: 5′UTR stem-loop driven prion protein mRNA translation in H4 neuroglioblastoma cells; conditions: D4 and its derivatives, ref AID: 1814; cited from earlier work
[10] = system: human M1 muscarinic receptor; conditions: ref AID: 624040; cited from earlier work
D1 dopamine receptor = conditions: ref AID: 504660; cited from earlier work

N=c1c(C(=O)NCc2ccc3c(c2)OCO3)cc2c(=O)n3ccccc3nc2n1Cc1cccnc1 [MLS000040412-01]
Life cycle stage (HCV life cycle): entry inhibitors | inhibition in HCVsc assay (HCVsc): significant inhibition | inhibition in HCVpp assay (HCVpp-1a): less than 50%

Cc1ccccc1-c1nc(CN2CCC(C(=O)NCCC3=CCCCC3)CC2)c(C)o1 [MLS000095191-01]
EC50 [1]: 6.31 µM

Cc1oc(-c2ccc(Cl)cc2)nc1CN1CCC(C(=O)NCCCN2CCCC2=O)CC1 [MLS000878431-01]
EC50 [1]: 22.4 µM

Cc1ccccc1-c1nc(CN2CCC(C(=O)NCCCN3CCCC3)CC2)c(C)o1 [MLS000095192-01]
EC50 [1]: 14.1 µM

CCCCCn1c(=O)[nH]c2cc(C(=O)NCCN3CCCCC3C)ccc2c1=O (centres unmarked) [MLS000948325-01]
EC50 [1]: 22.4 µM

CCCCCn1c(=O)[nH]c2cc(C(=O)NCCCN3CCCCC3CC)ccc2c1=O (centres unmarked) [MLS000948303-01]
EC50 [1]: 7.08 µM

CCCCCn1c(=O)[nH]c2cc(C(=O)NCCCN3CCC(C)CC3)ccc2c1=O [MLS000876570-01]
EC50 [1]: 4.47 µM | Microsomal t1/2 [2]: > 30.0 m | half-life (t1/2) in rat microsomes [2]: greater than 30 min | Permeability (Permeability): < 30.9 ×10⁻⁶ cm/s | Solubility (Aqueous solubility): > 59.0 µg/mL | Life cycle stage (HCV life cycle): Entry

Cc1ccc(C)c2nc(SCC(=O)N3CCCc4ccccc43)c(C#N)cc12 [D7]
higher potency at part-2 compared to part-1 [3]: 10–50 fold

CC1CCN(CCCNC(=O)c2ccc3c(=O)n(CCc4ccccc4)c(=O)[nH]c3c2)CC1 [MLS000519916-01]
EC50 [1]: 8.91 µM

CCCCCn1c(=O)[nH]c2cc(C(=O)NC3CCN(Cc4ccccc4)CC3)ccc2c1=O [MLS000519908-01]
EC50 [1]: > 100 µM

Cc1ccccc1-c1nc(CN2CCC(C(=O)NCCN3CCOCC3)CC2)c(C)o1 [MLS000913230-01]
EC50 [1]: > 100 µM

Cn1c(=O)c2c(nc(SCC(=O)NCc3ccc4c(c3)OCO4)n2Cc2ccc(Cl)cc2)n(C)c1=O [D3]
inhibition of DNA polymerase ETA (DNA polymerase ETA): inhibitor | inhibition of assembly of the perinucleolar compartement [4]: inhibited the assembly

N#C/C(=C\Nc1ccc2cn[nH]c2c1)c1nc(-c2ccccc2)cs1 [D2]
inhibitory activity of human tyrosyl-DNA phosphodiesterase 1 [5]: showed inhibitory activity

CCC1CCCCN1CCCNC(=O)C1CCN(Cc2nc(-c3ccc(Cl)cc3)oc2C)CC1 (centres unmarked) [MLS000913279-01]
EC50 [1]: 1.41 µM

Cc1oc(-c2ccc(Cl)cc2)nc1CN1CCCC(C(=O)NCCCN2CCCC2=O)C1 (centres unmarked) [MLS000117605-01]
EC50 [1]: 11.2 µM

COc1ccc(CN2CCC(N(CCc3ccccc3)Cc3ccccc3)CC2)c(OC)c1.O=C(O)C(=O)O [MLS000662842-01]
Microsomal t1/2 [2]: 2.3 m | half-life (t1/2) in rat microsomes [2]: 2.3 min | Solubility (Aqueous solubility): 49.3 µg/mL | Life cycle stage (HCV life cycle): Assembly/secretion

Cc1ccccc1-c1nc(CN2CCC(C(=O)NCCCN3CC(C)CC(C)C3)CC2)c(C)o1 (centres unmarked) [MLS000877128-01]
EC50 [1]: 1.26 µM | Permeability (Permeability): 489.1 ×10⁻⁶ cm/s | Solubility (Aqueous solubility): 53.9 µg/mL (≈ 115 µM) | Life cycle stage (HCV life cycle): Entry

Cc1ccccc1-c1nc(CN2CCC(C(=O)NCC3CCCO3)CC2)c(C)o1 (centres unmarked) [MLS000095190-01]
EC50 [1]: > 100 µM

Cc1cc(SCC(=O)c2ccccc2)n2ncc(-c3ccccc3)c2n1 [MLS000763045-01]
higher potency at part-2 compared to part-1 [3]: 10–50 fold

CCC1CCCCN1CCCNC(=O)c1ccc2c(=O)n(CCOC)c(=O)[nH]c2c1 (centres unmarked) [MLS000948314-01]
EC50 [1]: > 100 µM

Cc1ccccc1-c1nc(CN2CCC(C(=O)NCc3cccnc3)CC2)c(C)o1 [MLS000095186-01]
EC50 [1]: 5.01 µM

CCCCCn1c(=O)[nH]c2cc(C(=O)NCCCN3CCCCC3)ccc2c1=O [MLS000086763-01]
EC50 [1]: 10 µM

CC1CCCCN1CCCNC(=O)c1ccc2c(=O)n(CCc3ccccc3)c(=O)[nH]c2c1 (centres unmarked) [MLS000519917-01]
EC50 [1]: 3.98 µM

CCOC(=O)c1cc2c(=O)n3ccccc3nc2n(CCCOC)c1=NC(=O)C(C)(C)C [MLS000879011-01]
Life cycle stage (HCV life cycle): entry inhibitors

COC(=O)C1=C(c2ccc(-c3ccccc3)c(F)c2)C[C@@H]2CC[C@H]1N2C(=O)NCc1cccc2ccccc12 [D1]
inhibitory activity of human tyrosyl-DNA phosphodiesterase 1 [5]: showed inhibitory activity

O=C(NCCCN1CCCCC1)c1ccc2c(=O)n(CCc3ccccc3)c(=O)[nH]c2c1 [MLS000086784-01]
EC50 [1]: 6.31 µM

Cc1c(NC(=O)c2cc3c(s2)-c2ccccc2OC3)cccc1[N+](=O)[O-] [D5]
inhibitory activity against human TDP1 ([5]; PubChem / in-house qHTS cross-activity, AID not given): showed inhibitory activities | inhibition of RSV [6]: inhibitor | inhibition of HIV (HIV): inhibitor | inhibitory activity against ELG1-dependent DNA repair [7]: showed inhibitory activities

CCNC(=S)/N=C(\N)Nc1nc(C)c2cc(C)ccc2n1 [D4]
modulation of miRNAs (miRNAs): potent modulators | targeting pos-1 binding to mex-3-RNA [8]: targets | activation of 5′UTR stem-loop driven prion protein mRNA translation [9]: activators

O=C(Nc1ccc(S(=O)(=O)Nc2ccccc2)cc1)c1ccc(CN2CCOCC2)cc1 [MLS000714550]
inhibition of HCV core-positive cells, part-1 versus part-2 ([3]; compounds 1:3 dilutions from 30 μM, 48 h per part): decreased similarly in both parts

COc1ccc(CCNC(=O)c2cc3c(=O)n4ccccc4nc3n(C3CCCCC3)c2=N)cc1 [MLS001139315-01]
Life cycle stage (HCV life cycle): entry inhibitors

COc1ccc(CCNC(=O)c2cc3c(=O)n4ccccc4nc3n(CCCN3CCOCC3)c2=N)cc1 [MLS001139388-01]
Life cycle stage (HCV life cycle): entry inhibitors

CCN1CCN(CCCOc2ccc(-c3ccccc3)cc2)CC1 [MLS000049859-01]
Microsomal t1/2 [2]: 7.9 m | half-life (t1/2) in rat microsomes [2]: 7.9 min | Permeability (Permeability): >2183.0 ×10⁻⁶ cm/s | Solubility (Aqueous solubility): > 48.0 µg/mL | Life cycle stage (HCV life cycle): Entry

CC(NC(=O)c1cc2c(=O)n3ccccc3nc2n(CC2CCCO2)c1=N)c1ccccc1 (centres unmarked) [MLS001217747-01]
Life cycle stage (HCV life cycle): entry inhibitors | inhibition in HCVsc assay (HCVsc): significant inhibition

CCN1CCN(c2ccc(NC(=O)c3cccc(OCc4ccccc4)c3)cc2)CC1 [B5]
activity against human M1 muscarinic receptor [10]: showed activities | activity against D1 dopamine receptor (D1 dopamine receptor): showed activities

Reference: publication PMC4684727 (Antiviral research, 2015)
